Data as given in ChEMBL document CHEMBL1156332, “Polysubstituted pyrazoles, part 6. Synthesis of some 1-(4-chlorophenyl)-4-hydroxy-1H-pyrazol-3-carbonyl derivatives linked to nitrogenous heterocyclic ring systems as potential antitumor agents” (2010).

How the values were obtained:
Format in all cases: functional
CCRF-CEM = assay: Growth inhibition of human CCRF-CEM cells after 48 hrs by sulforhodamine B assay
Method in brief: (§1)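 NCI 60-line panel, five concentrations (0.01–100 µM) from DMSO stock diluted in medium with gentamicin. Cells were plated 24 h before dosing, with time-zero plates fixed at drug addition, then exposed 48 h at 37 °C, 5% CO₂. Adherent cells were fixed with cold TCA (10% final) and suspension cells with 16% TCA. Staining used 0.4% SRB, solubilised in 10 mM Tris and read at 515 nm. GI₅₀ was taken from log concentration–% growth curves.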

HT-29 = assay: Growth inhibition of human HT-29 cells after 48 hrs by sulforhodamine B assay; conditions: HT-29, 48 h; method in brief: as §1
HOP-62 = assay: Growth inhibition of human HOP62 cells after 48 hrs by sulforhodamine B assay; conditions: HOP-62, 48 h; method in brief: as §1
[1] = Cytotoxicity against human breast cancer cells after 48 hrs by sulforhodamine B assay; conditions: Cancer cell lines
Method in brief: (§2)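 NCI five-dose screen: about 60 human tumour lines grouped into nine subpanels were plated and incubated 24 h before dosing. Compounds went in as DMSO stock and were diluted in medium to five final concentrations (0.01–100 µM). Exposure was 48 h continuous at 37 °C, 5% CO₂, followed by TCA fixation and SRB staining read at 515 nm. Per-line GI₅₀, TGI and LC₅₀ came from log concentration–% growth curves, averaged per subpanel as MG-MID.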

SW-620 = assay: Growth inhibition of human SW620 cells after 48 hrs by sulforhodamine B assay; conditions: SW-620, 48 h
Method in brief: (§3)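 Adherent lines plated and held 24 h at 37 °C, 5% CO2, 100% humidity; time-zero plates TCA-fixed at drug addition. Drugs from DMSO stocks were made into five concentrations by 10-fold or half-log serial dilution and applied for 48 h continuous exposure. Cells were fixed with cold TCA (10% final) for 60 min at 4 °C, then stained with 0.4% SRB in 1% acetic acid for 10 min. Dye was solubilized in 10 mM Tris base and read at 515 nm. GI50 was taken from log concentration–growth curves.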

[2] = Cytotoxicity against human renal cancer cells after 48 hrs by sulforhodamine B assay; conditions: Cancer cell lines; method in brief: as §2
[3] = Cytotoxicity against human ovarian cancer cells after 48 hrs by sulforhodamine B assay; conditions: Cancer cell lines; method in brief: as §2
[4] = Cytotoxicity against human prostate cancer cells after 48 hrs by sulforhodamine B assay; conditions: Cancer cell lines; method in brief: as §2
IGROV-1 = assay: Growth inhibition of human IGROV1 cells after 48 hrs by sulforhodamine B assay; conditions: IGROV-1, 48 h; method in brief: as §1
MCF7 = assay: Growth inhibition of human MCF7 cells after 48 hrs by sulforhodamine B assay; conditions: MCF7, 48 h; method in brief: as §1
TK-10 = assay: Growth inhibition of human TK10 cells after 48 hrs by sulforhodamine B assay; conditions: TK-10, 48 h; method in brief: as §3
SK-OV-3 = assay: Growth inhibition of human SKOV3 cells after 48 hrs by sulforhodamine B assay; conditions: SK-OV-3, 48 h; method in brief: as §3
KM12 = assay: Growth inhibition of human KM12 cells after 48 hrs by sulforhodamine B assay; conditions: KM12, 48 h; method in brief: as §1
ACHN = assay: Growth inhibition of human ACHN cells after 48 hrs by sulforhodamine B assay; method in brief: as §1
NCI-H23 = assay: Growth inhibition of human NCI-H23 cells after 48 hrs by sulforhodamine B assay; conditions: NCI-H23, 48 h; method in brief: as §1
NCI-H460 = assay: Growth inhibition of human NCI-H460 cells after 48 hrs by sulforhodamine B assay; conditions: NCI-H460, 48 h; method in brief: as §1
SF-268 = assay: Growth inhibition of human SF268 cells after 48 hrs by sulforhodamine B assay; conditions: SF-268, 48 h; method in brief: as §1
HCT-116 = assay: Growth inhibition of human HCT116 cells after 48 hrs by sulforhodamine B assay; conditions: HCT-116, 48 h; method in brief: as §1
786-0 = assay: Growth inhibition of human 786-0 cells after 48 hrs by sulforhodamine B assay; conditions: 786-0, 48 h; method in brief: as §1
[5] = Cytotoxicity against human CNS cancer cells after 48 hrs by sulforhodamine B assay; conditions: Cancer cell lines; method in brief: as §2
T47D = assay: Growth inhibition of human T47D cells after 48 hrs by sulforhodamine B assay; method in brief: as §3
SK-MEL-5 = assay: Growth inhibition of human SK-MEL-5 cells after 48 hrs by sulforhodamine B assay; conditions: SK-MEL-5, 48 h; method in brief: as §3
NCI-H522 = assay: Growth inhibition of human NCI-H522 cells after 48 hrs by sulforhodamine B assay; conditions: NCI-H522, 48 h; method in brief: as §1
HCT-15 = assay: Growth inhibition of human HCT15 cells after 48 hrs by sulforhodamine B assay; conditions: HCT-15, 48 h; method in brief: as §1
OVCAR-8 = assay: Growth inhibition of human OVCAR8 cells after 48 hrs by sulforhodamine B assay; conditions: OVCAR-8, 48 h; method in brief: as §1
HOP-92 = assay: Growth inhibition of human HOP92 cells after 48 hrs by sulforhodamine B assay; conditions: HOP-92, 48 h; method in brief: as §1
MDA-MB-468 = assay: Growth inhibition of human MDA-MB-468 cells after 48 hrs by sulforhodamine B assay; conditions: MDA-MB-468, 48 h; method in brief: as §1
M14 = assay: Growth inhibition of human M14 cells after 48 hrs by sulforhodamine B assay; conditions: M14, 48 h; method in brief: as §1
SNB-75 = assay: Growth inhibition of human SNB75 cells after 48 hrs by sulforhodamine B assay; conditions: SNB-75, 48 h; method in brief: as §3
SF-539 = assay: Growth inhibition of human SF539 cells after 48 hrs by sulforhodamine B assay; conditions: SF-539, 48 h; method in brief: as §3
[6] = Cytotoxicity against human lung cancer cells after 48 hrs by sulforhodamine B assay; conditions: Cancer cell lines; method in brief: as §2
HCC 2998 = assay: Growth inhibition of human HCC2998 cells after 48 hrs by sulforhodamine B assay; conditions: HCC 2998, 48 h; method in brief: as §1
[7] = Growth inhibition of human Hs 578T cells after 48 hrs by sulforhodamine B assay; method in brief: as §1
A498 = assay: Growth inhibition of human A498 cells after 48 hrs by sulforhodamine B assay; conditions: A498, 48 h; method in brief: as §1
UACC-62 = assay: Growth inhibition of human UACC62 cells after 48 hrs by sulforhodamine B assay; conditions: UACC-62, 48 h; method in brief: as §3
U-251 = assay: Growth inhibition of human U251 cells after 48 hrs by sulforhodamine B assay; conditions: U-251, 48 h; method in brief: as §3
UO-31 = assay: Growth inhibition of human UO31 cells after 48 hrs by sulforhodamine B assay; conditions: UO-31, 48 h; method in brief: as §3
BT-549 = assay: Growth inhibition of human BT549 cells after 48 hrs by sulforhodamine B assay; conditions: BT-549, 48 h; method in brief: as §1
CAKI-1 = assay: Growth inhibition of human Caki1 cells after 48 hrs by sulforhodamine B assay; conditions: CAKI-1, 48 h; method in brief: as §1
COLO 205 = assay: Growth inhibition of human COLO205 cells after 48 hrs by sulforhodamine B assay; conditions: COLO 205, 48 h; method in brief: as §1
RPMI-8226 = assay: Growth inhibition of human RPMI8226 cells after 48 hrs by sulforhodamine B assay; conditions: RPMI-8226, 48 h; method in brief: as §1

SMILES: O=C1CC(=O)N(C(=O)c2nn(-c3ccc(Cl)cc3)cc2O)N1
- GI50 (CCRF-CEM): 420 nM
- GI50 (HT-29): 580 nM
- GI50 (HOP-62): 510 nM
- GI50 [1]: 820 nM
- TGI [1]: 79.6 µM
- GI50 (SW-620): 2320 nM
- GI50 [2]: 850 nM
- TGI [2]: 71.8 µM
- GI50 [3]: 1080 nM
- TGI [3]: 84 µM
- GI50 [4]: 670 nM
- GI50 (IGROV-1): 380 nM
- GI50 (MCF7): 1560 nM
- GI50 (TK-10): 350 nM
- GI50 (SK-OV-3): 1920 nM
- GI50 (KM12): 1160 nM
- GI50 (ACHN): 580 nM
- GI50 (NCI-H23): 490 nM
- GI50 (NCI-H460): 310 nM
- GI50 (SF-268): 510 nM
- GI50 (HCT-116): 340 nM
- GI50 (786-0): 3.77 µM
- GI50 [5]: 330 nM
- TGI [5]: 87.9 µM
- GI50 (T47D): 450 nM
- GI50 (SK-MEL-5): 1920 nM
- GI50 (NCI-H522): 300 nM
- GI50 (HCT-15): 490 nM
- GI50 (OVCAR-8): 640 nM
- GI50 (HOP-92): 500 nM
- GI50 (MDA-MB-468): 720 nM
- GI50 (M14): 710 nM
- GI50 (SNB-75): 240 nM
- GI50 (SF-539): 370 nM
- GI50 [6]: 510 nM
- TGI [6]: 80.3 µM
- GI50 (HCC 2998): 4.74 µM
- GI50 [7]: 190 nM
- GI50 (A498): 110 nM
- GI50 (UACC-62): 390 nM
- GI50 (U-251): 180 nM
- GI50 (UO-31): 550 nM
- GI50 (BT-549): 370 nM
- GI50 (CAKI-1): 650 nM
- GI50 (COLO 205): 940 nM
- GI50 (RPMI-8226): 380 nM
